Measured values collected from several papers.
Each line is one published result; the experiments were not run side by side.
SLCO1B1: Solute carrier organic anion transporter family member 1B1 (SLCO1B1, Homo sapiens, UniProt Q9Y6L6)
CHRM1: Muscarinic acetylcholine receptor M1 (CHRM1, Homo sapiens, UniProt P11229)
PGR: Progesterone receptor (PGR, Homo sapiens, UniProt P06401)

| Compound | target | test | system | conditions | quantity | value |
| --- | --- | --- | --- | --- | --- | --- |
| Cc1nnc2n1-c1ccc(Cl)cc1C(c1ccccc1)=NC2 | Cytochrome P450 1A2 (CYP1A2, Homo sapiens, UniProt P05177) | enzyme activity, inhibitor, fluorescence |  |  | IC50 | > 100 µM |
| CCN1C[C@]2(COC)[C@H](O)C[C@H](OC)[C@@]34[C@@H]5C[C@@]6(O)[C@H](OC(=O)c7ccccc7)[C@@H]5[C@@](OC(C)=O)([C@@H]([C@H](OC)[C@H]23)[C@@H]14)[C@@H](O)[C@@H]6OC | SLCO1B1 | transporter uptake, inhibitor, fluorescence | CHO | 30 min, pH 7.4 | IC50 | > 100 µM |
| COC1CCN(CCC(C#N)(c2ccccc2)c2ccccc2)CC1 | Potassium voltage-gated channel subfamily A member 3 (Kcna3, Mus musculus, UniProt P16390) | ion current, inhibitor, patch clamp |  |  | IC50 | > 100 µM |
| CCCCCCCNCCCc1ccc([N+](=O)[O-])cc1 | CHRM1 | ligand displacement, radioligand |  |  | Ki | 1.9 µM |
| Clc1cccc(N2CCNCC2)c1Cl | CHRM1 | ligand displacement, radioligand |  | cell membranes | Ki | 25.1 µM |
| C[C@]12CC[C@H]3[C@@H](CCC4=CC(=O)CC[C@@H]43)[C@@H]1CC[C@@H]2O | PGR | ligand displacement |  |  | IC50 | 0.0678 µM |
| CC(C)(C)[C@H](NC(=O)C(F)(F)F)C(=O)N1C[C@H]2[C@@H]([C@H]1C(=O)N[C@H](C#N)C[C@@H]1CCNC1=O)C2(C)C | Papain (Carica papaya, UniProt P00784) | enzyme activity, inhibitor |  |  | IC50 | > 10 µM |
| C[C@]1(O)CC[C@H]2[C@@H]3CCC4=CC(=O)CCC4=C3CC[C@@]21C | PGR | reporter gene, agonist |  |  | EC50 | 0.0008 µM |
| CC(C)(C)[C@H](NC(=O)C(F)(F)F)C(=O)N1C[C@H]2[C@@H]([C@H]1C(=O)N[C@H](C#N)C[C@@H]1CCNC1=O)C2(C)C | Cytochrome P450 3A4 (CYP3A4, Homo sapiens, UniProt P08684) | enzyme activity, inhibitor | human, liver microsomes |  | Ki | 22.6 µM |
| CCOC(=O)c1cncn1[C@H](C)c1ccccc1 | SLCO1B1 | transporter uptake, inhibitor, fluorescence | CHO | 30 min, pH 7.4 | IC50 | > 100 µM |
| C[C@]12CC[C@H]3[C@@H](CCC4=CC(=O)CC[C@@]43C)[C@@H]1CC[C@@H]2O | PGR | ligand displacement |  |  | IC50 | > 0.5 µM |
